# Results gathered from unrelated publications.
# Each line is one published result; the experiments were not run side by side.
# APC: Adenomatous polyposis coli protein (APC, Homo sapiens, UniProt P25054)
# Ephx2: Bifunctional epoxide hydrolase 2 (Ephx2, Mus musculus, UniProt P34914)
# EGFR C797S/L858R/T790M: Epidermal growth factor receptor (EGFR, Homo sapiens, UniProt P00533, C797S/L858R/T790M)
# EGFR: Epidermal growth factor receptor (EGFR, Homo sapiens, UniProt P00533)
# AMY1A: Alpha-amylase 1A (AMY1A, Homo sapiens, UniProt P0DUB6)
SMILES,target,read-out,mode,technique,IC50 [nM]
CC(C)C[C@H](NC(=O)[C@H](Cc1ccc2ccccc2c1)NC(=O)[C@H](CCC(=O)O)NC(=O)c1ccncc1)C(=O)NC1CC1c1ccccc1 (stereo partly drawn),APC,ligand displacement,,FP,72400
O=C(Nc1ccc(-c2cccc3ncccc23)cc1)C1CCN(S(=O)(=O)c2ccccc2Cl)CC1,Ephx2,enzyme activity,inhibitor,fluorescence,17.2
Cc1ncc(CN2CCN(Cc3ccccn3)CC2)c2cc(C(=O)c3ccc4c(c3)OCCO4)oc12,EGFR C797S/L858R/T790M,enzyme activity,inhibitor,ADP detection,29
O=C(Nc1ccc(-c2cnc3ccccc3c2)cc1)C1CCN(S(=O)(=O)c2ccccc2Cl)CC1,Ephx2,enzyme activity,inhibitor,fluorescence,116
Cc1ccc2c(-c3cc4c(CN5CCN(Cc6ccccn6)CC5)cnc(C)c4o3)cc(=O)oc2c1,EGFR,enzyme activity,inhibitor,ADP detection,8.38
CC(C)C[C@H](NC(=O)[C@H](Cc1ccc2ccccc2c1)NC(=O)[C@H](CCC(=O)O)NC(=O)C1CCCCC1)C(=O)NC1CC1c1ccccc1 (stereo partly drawn),APC,ligand displacement,,FP,21900
Cc1ncc(CN2CCc3ccccc3C2)c2cc(C(=O)c3ccc4c(c3)OCCO4)oc12,EGFR C797S/L858R/T790M,enzyme activity,inhibitor,ADP detection,42.7
CC(C)C[C@H](NC(=O)[C@H](Cc1ccc2ccccc2c1)NC(=O)[C@H](CCC(=O)O)NC(=O)c1ccnc(Cl)n1)C(=O)NC1CC1c1ccccc1 (stereo partly drawn),APC,ligand displacement,,FP,4270
O=C(Nc1ccc(-c2cccc3cccnc23)cc1)C1CCN(S(=O)(=O)c2ccccc2Cl)CC1,Ephx2,enzyme activity,inhibitor,fluorescence,95.9
Cc1c(Cc2ccccc2)c(=O)oc2c(C)c(OCC(=O)NN=Cc3ccccc3)ccc12,EGFR,enzyme activity,inhibitor,ATP luminescence,307
Oc1ccc(/C=C/c2cc(O)cc(O)c2)cc1,AMY1A,enzyme activity,inhibitor,,> 100000
CC(C)C[C@H](NC(=O)[C@H](Cc1ccc2ccccc2c1)NC(=O)[C@H](CCC(=O)O)NC(=O)c1cccc(F)c1)C(=O)NC1CC1c1ccccc1 (stereo partly drawn),APC,ligand displacement,,FP,29500
O=C(Nc1ccc(-c2ccc3ccccc3n2)cc1)C1CCN(S(=O)(=O)c2ccccc2Cl)CC1,Ephx2,enzyme activity,inhibitor,fluorescence,182
Oc1ccc([C@@H]2c3c(O)cc(O)cc3[C@@H]3c4c(cc(O)cc4[C@H]2[C@@H]2c4cc(O)cc5c4[C@@H](c4cc(O)cc(O)c4[C@H]2c2ccc(O)cc2)[C@H](c2ccc(O)cc2)O5)O[C@H]3c2ccc(O)cc2)cc1,AMY1A,enzyme activity,inhibitor,,33700
CC(C)C[C@H](NC(=O)[C@H](Cc1ccc2ccccc2c1)NC(=O)[C@H](CCC(=O)O)NC(=O)c1ccccc1)C(=O)NC1CC1c1ccccc1 (stereo partly drawn),APC,ligand displacement,,FP,77600
